# Published values of several laboratories.
# Protocols differ between the studies behind these lines.
# MC3R: Melanocortin receptor 3 (MC3R, Homo sapiens, UniProt P41968)
# TAOK1: Serine/threonine-protein kinase TAO1 (TAOK1, Homo sapiens, UniProt Q7L7X3)
SMILES,target,assay,system,setting,quantity,result
CCCC[C@H](NC(C)=O)C(=O)N[C@@H](C)C(=O)N[C@@H](Cc1c[nH]cn1)C(=O)N[C@@H](Cc1ccccc1)C(=O)N[C@@H](CCCNC(=N)N)C(=O)N[C@H](Cc1c[nH]c2ccccc12)C(=O)N[C@@H](CC(=O)O)C(=O)N[C@@H](CCCNC(=N)N)C(=O)N[C@@H](Cc1ccccc1)C(=O)N[C@@H](C(=O)N1CCC[C@@H]1C(N)=O)C(C)C,MC3R,"cAMP, agonist",CHO-K1,,Emax,100%
N#Cc1ccc(NC(=O)Nc2ccccc2)cc1,"SRSF protein kinase 3 (SRPK3, Homo sapiens, UniProt Q9UPE1)","cell-free assay, competition with immobilised ligand",,25 µM,remaining binding,9.7%
C[C@]1(O)CCCN(c2nc(Nc3ccc(S(=O)(=O)N[C@H]4CC[C@H](CN5CCN(c6ccc(C7CCC(=O)NC7=O)cc6F)CC5)CC4)cc3F)ncc2C(F)(F)F)C1 (stereo partly shown),TAOK1,"binding, competition with immobilised ligand",,1 µM,remaining binding,63%
CCN1/C(=C/C(C)=O)Sc2ccc(F)cc21,"Type-1 angiotensin II receptor (AGTR1, Homo sapiens, UniProt P30556)","ligand displacement, radioligand",,10 µM,inhibition,0%
C#Cc1cc(-c2cc(Nc3nc(N[C@@H](C)c4ccc(F)cn4)ncc3Cl)n[nH]2)ccc1C=O,"Non-receptor tyrosine-protein kinase TYK2 (TYK2, Homo sapiens, UniProt P29597)","enzyme activity, inhibitor",,0.2 µM,inhibition,67.2%
CCCCC(=O)Nc1ccc(-c2ccc3ncn(CCC)c(=O)c3c2)cn1,"Proto-oncogene tyrosine-protein kinase ROS (ROS1, Homo sapiens, UniProt P08922)","binding, competition with immobilised ligand",,0.5 µM,remaining binding,89%
CC(=O)N[C@@H](CCCNC(=N)N)C(=O)N[C@H]1CSSC[C@@H](C(N)=O)NC(=O)[C@H](Cc2c[nH]c3ccccc23)NC(=O)[C@H](CCCNC(=N)N)NC(=O)[C@@H](Cc2ccccc2)NC(=O)[C@H](Cc2c[nH]cn2)NC(=O)[C@@H](C)NC1=O,MC3R,"cAMP, agonist",CHO-K1,,Emax,88%
COc1ccc2oc(-c3ccc4nc(N)oc4c3)c/c(=N\c3ccccc3NC(=O)CCN)c2c1,"Cyclin-dependent kinase 6, with cyclin D3 (CDK6, Homo sapiens, UniProt Q00534)",binding,,1 µM,remaining binding,98%
Cc1cc(O)c(-c2ccc([C@@H](C)CN(C)C)cc2)c2c1[nH]c(=O)c1sccc12,"Cyclin-dependent kinase 6 (CDK6, Homo sapiens, UniProt Q00534)","enzyme activity, inhibitor",,0.1 µM,inhibition,1.19%
Cc1cc(S(=O)(=O)N[C@H]2CC[C@H](CN3CCN(c4ccc(C5CCC(=O)NC5=O)cc4F)CC3)CC2)ccc1Nc1ncc(C(F)(F)F)c(N2CCC[C@](C)(O)C2)n1 (stereo partly shown),TAOK1,"binding, competition with immobilised ligand",,1 µM,remaining binding,72%
Cc1cc2c(C(N)=O)c(N)n(-c3c(C)ccc(O)c3C)c2nc1C,"Serine/threonine-protein kinase B-raf (BRAF, Homo sapiens, UniProt P15056)","enzyme activity, inhibitor, ADP detection",,0.3704 µM,inhibition,84%
NC/C(=C\F)COc1cccc(Cn2c(=S)[nH]c(=O)c3[nH]cnc32)c1,"Neuropeptide Y receptor type 1 (NPY1R, Homo sapiens, UniProt P25929)","ligand displacement, radioligand",,10 µM,inhibition,< 50%
C1=C/COCc2cc(ccc2OCCN2CCCC2)Nc2nccc(n2)-c2cccc(c2)COC/1,"Non-receptor tyrosine-protein kinase TYK2, JH1 (TYK2, Homo sapiens, UniProt P29597)",cell-free assay,,0.1 µM,remaining signal,52%
